Reference: ChEMBL document CHEMBL1649352, “Catechin derivatives from Parapiptadenia rigida with in vitro wound-healing properties” (J Nat Prod, 2010)
Calls of active or inactive are those of the source. The rule behind the calls is not given here.

Experiments:
NIH3T3 [1] = experiment: Antimigratory activity against Swiss albino mouse 3T3 cells assessed as increase of cell numbers at 1 uM after 12 hrs by scratch-wound assay; assay type: functional, cell-based
Method in brief: (§1)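 Swiss 3T3 albino mouse fibroblasts, cultured in DMEM with 10% FCS and penicillin/streptomycin at 37 °C, 5% CO2. A scratch wound was made in the confluent monolayer. Compounds were tested at 1, 10 and 20 µM. PDGF 2 ng/mL served as positive control and a DMSO-only well as reference. The % increase in cells migrating and proliferating into the wounded area was read after 12 h. At least triplicate runs, mean ± SEM.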

NIH3T3 [2] = experiment: Antimigratory activity against Swiss albino mouse 3T3 cells assessed as increase of cell numbers at 10 uM after 12 hrs by scratch-wound assay; assay type: functional, cell-based; method in brief: as §1
[3] = molecular target: Mitogen-activated protein kinase 14 (Homo sapiens, UniProt Q16539); experiment: Inhibition of p38alpha after 1 hr by ELISA
NIH3T3 [4] = experiment: Antimigratory activity against Swiss albino mouse 3T3 cells assessed as increase of cell numbers at 1 to 20 uM after 12 hrs by scratch-wound assay; assay type: functional, cell-based; method in brief: as §1
Jurkat [5] = experiment: Inhibition of TNF-alpha-induced NFkappaB activation in human Jurkat cells at 10 to 20 uM after 24 hrs by electrophoretic mobility shift assay; assay type: cell-based
Method in brief: (§2)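 Jurkat T cells (3 × 10⁵ cells/mL) in RPMI 1640 with 10% FCS were preincubated 24 h with compound at 10, 20, 30 or 55 µM. They were then stimulated 1 h with rh-TNF-α 2.5 ng/mL. Nuclear extracts were probed with a [γ-³³P]-labelled NF-κB consensus oligonucleotide. Specificity was checked with a 100-fold molar excess of unlabelled oligo. Bands were quantified densitometrically by phosphorimager.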

Jurkat [6] = experiment: Cytotoxicity against human Jurkat cells at 55 uM after 22 hrs by MTT assay; assay type: cell-based
Jurkat [7] = experiment: Inhibition of TNF-alpha-induced NFkappaB activation in human Jurkat cells at 30 to 55 uM after 24 hrs by electrophoretic mobility shift assay; assay type: cell-based; method in brief: as §2
Jurkat [8] = experiment: Inhibition of TNFalpha-induced NF-kappaB activation in human Jurkat cells at 10 to 55 uM after 24 hrs by electrophoretic mobility shift assay; assay type: cell-based; method in brief: as §2
NIH3T3 [9] = experiment: Antimigratory activity against Swiss albino mouse 3T3 cells assessed as increase of cell numbers at 2 ng/ml after 12 hrs by scratch-wound assay; assay type: functional
Method in brief: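 Swiss 3T3 albino mouse fibroblasts were grown in DMEM with 10% fetal calf serum and penicillin/streptomycin at 37 °C and 5% CO2, and a scratch wound was made in the monolayer. PDGF (2 ng/mL) was incubated for 12 h. Read-out was the % of cells that migrated into and proliferated in the wounded area, relative to a cells-plus-DMSO control. At least triplicate; mean ± SEM.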

Sequence of Mitogen-activated protein kinase 14 (Q16539 whole entry): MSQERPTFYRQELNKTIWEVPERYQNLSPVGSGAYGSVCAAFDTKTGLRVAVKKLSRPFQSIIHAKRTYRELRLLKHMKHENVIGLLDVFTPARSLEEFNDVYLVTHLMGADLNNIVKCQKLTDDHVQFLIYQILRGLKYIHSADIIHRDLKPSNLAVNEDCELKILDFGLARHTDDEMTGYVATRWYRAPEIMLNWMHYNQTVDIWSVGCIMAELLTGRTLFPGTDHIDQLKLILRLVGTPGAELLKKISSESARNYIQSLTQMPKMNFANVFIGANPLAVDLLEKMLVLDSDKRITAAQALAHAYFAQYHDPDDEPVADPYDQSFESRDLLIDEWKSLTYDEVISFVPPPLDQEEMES

Compound | IC50 [3] [µM] | Activity (NIH3T3 [4]) | Activity (Jurkat [8]) | also measured
O=C(O[C@@H]1Cc2c(O)cc(O)cc2O[C@@H]1c1ccc(O)c(O)c1)c1cc(O)c(O)c(O)c1 [EPICATECHIN GALLATE] | 1.47 |  |  | Activity (NIH3T3 [1]): Active; Activity (NIH3T3 [2]): inactive
COc1cc([C@H]2CC(=O)Oc3cc(O)c4c(c32)O[C@H](c2cc(O)c(OC)c(O)c2)[C@@H](O)C4)ccc1O | 50.8 | Active |  | Activity (Jurkat [5]): Active; Activity (Jurkat [6]): 11%; Activity (Jurkat [7]): inactive
COc1c(O)cc([C@H]2Oc3cc(O)cc(O)c3C[C@@H]2O)cc1O |  | Active | Active | 
O=C(O[C@@H]1Cc2c(O)cc(O)cc2O[C@@H]1c1cc(O)c(O)c(O)c1)c1cc(O)c(O)c(O)c1 [EPIGALOCATECHIN GALLATE] | 2.21 | Active | Active | Activity (NIH3T3 [9]): 59.5%
COc1c(O)cc([C@H]2Oc3cc(O)cc(O)c3C[C@H]2OC(=O)c2cc(O)c(O)c(O)c2)cc1O |  | Active | Active | 
COc1ccc([C@H]2Oc3cc(O)cc(O)c3C[C@H]2OC(=O)c2cc(O)c(O)c(O)c2)cc1O |  |  |  | Activity (NIH3T3 [1]): Active; Activity (NIH3T3 [2]): inactive
COc1c(O)cc([C@H]2Oc3cc(O)cc(O)c3C[C@H]2O)cc1O | 39.2 |  | Active | 
COc1cc(/C=C/C(=O)O[C@@H]2Cc3c(O)cc(O)cc3O[C@@H]2c2cc(O)c(O)c(O)c2)ccc1O |  |  | Active | 
